Data reported in ChEMBL document CHEMBL1146219, “Synthesis and evaluation of novel radioiodinated benzamides for malignant melanoma” (J Med Chem, 2007).

Tests used:
Conditions in all cases: in vivo
[1] = Biodistribution in melanoma of B16F0 tumor bearing C57BL/6J mouse at 0.37-0.74 MBq, iv after 3 hrs; format: ADME, organism-based, B16-F0
In short: (§1)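 Female C57BL/6J mice (15-18 g) were given B16F0 cells subcutaneously in the left flank (0.1 mL of 3 × 10⁶ viable cells/mL in Ca²⁺/Mg²⁺-free PBS) at 6-7 weeks and used after ten days. [¹²³I]benzamide (0.37-0.74 MBq, 100 µL, saline) was injected via the tail vein. Groups of n = 5 were killed by CO₂ and cervical dislocation. Organs were weighed and γ-counted, and the carcass was counted too.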

Liver [2] = assay: Biodistribution in liver of B16F0 tumor bearing C57BL/6J mouse at 0.37-0.74 MBq, iv after 1 hr; format: ADME, organism-based; in short: as §1
Blood [3] = assay: Biodistribution in blood of B16F0 tumor bearing C57BL/6J mouse at 0.37-0.74 MBq, iv after 48 hrs; format: ADME, organism-based; in short: as §1
Lung [4] = assay: Biodistribution in lung of B16F0 tumor bearing C57BL/6J mouse at 0.37-0.74 MBq, iv after 3 hrs; format: ADME, organism-based; in short: as §1
Blood [5] = assay: Biodistribution in blood of B16F0 tumor bearing C57BL/6J mouse at 0.37-0.74 MBq, iv after 1 hr in presence of haloperidol; format: ADME, organism-based
Lung [6] = assay: Biodistribution in lung of B16F0 tumor bearing C57BL/6J mouse at 0.37-0.74 MBq, iv after 1 hr in presence of haloperidol; format: ADME, organism-based
In short: (§2)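 Haloperidol blocking in B16F0-bearing C57BL/6J mice: 1 mg/kg haloperidol was given iv 5 min before the iv [¹²³I]benzamide (0.37-0.74 MBq). Groups of n = 5 were killed at 1 or 24 h. Tissues were weighed and γ-counted as in the biodistribution study and compared with untreated controls by one-way ANOVA, with p < 0.01 taken as significant.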

Liver [7] = assay: Biodistribution in liver of B16F0 tumor bearing C57BL/6J mouse at 0.37-0.74 MBq, iv after 72 hrs; format: ADME, organism-based; in short: as §1
Kidney [8] = assay: Biodistribution in kidney of B16F0 tumor bearing C57BL/6J mouse at 0.37-0.74 MBq, iv after 1 hr in presence of haloperidol; format: ADME, organism-based; in short: as §2
[9] = Biodistribution in melanoma of B16F0 tumor bearing C57BL/6J mouse at 0.37-0.74 MBq, iv after 1 hr; format: ADME, organism-based, B16-F0; in short: as §1
Lung [10] = assay: Biodistribution in lung of B16F0 tumor bearing C57BL/6J mouse at 0.37-0.74 MBq, iv after 1 hr; format: ADME, organism-based; in short: as §1
Kidney [11] = assay: Biodistribution in kidney of B16F0 tumor bearing C57BL/6J mouse at 0.37-0.74 MBq, iv after 6 hrs; format: ADME, organism-based; in short: as §1
Liver [12] = assay: Biodistribution in liver of B16F0 tumor bearing C57BL/6J mouse at 0.37-0.74 MBq, iv after 24 hrs; format: ADME, organism-based; in short: as §1
Brain [13] = assay: Biodistribution in brain of B16F0 tumor bearing C57BL/6J mouse at 0.37-0.74 MBq, iv after 1 hr in presence of haloperidol; format: ADME, organism-based
Brain [14] = assay: Biodistribution in brain of B16F0 tumor bearing C57BL/6J mouse at 0.37-0.74 MBq, iv after 24 hrs in presence of haloperidol; format: ADME, organism-based
Liver [15] = assay: Biodistribution in liver of B16F0 tumor bearing C57BL/6J mouse at 0.37-0.74 MBq, iv after 1 hr in presence of haloperidol; format: ADME, organism-based; in short: as §2
Lung [16] = assay: Biodistribution in lung of B16F0 tumor bearing C57BL/6J mouse at 0.37-0.74 MBq, iv after 24 hrs in presence of haloperidol; format: ADME, organism-based; in short: as §2
Kidney [17] = assay: Biodistribution in kidney of B16F0 tumor bearing C57BL/6J mouse at 0.37-0.74 MBq, iv after 1 hr; format: ADME, organism-based; in short: as §1
Brain [18] = assay: Biodistribution in brain of B16F0 tumor bearing C57BL/6J mouse at 0.37-0.74 MBq, iv after 72 hrs; format: ADME, organism-based; in short: as §1
Kidney [19] = assay: Biodistribution in kidney of B16F0 tumor bearing C57BL/6J mouse at 0.37-0.74 MBq, iv after 3 hrs; format: ADME, organism-based; in short: as §1
Kidney [20] = assay: Biodistribution in kidney of B16F0 tumor bearing C57BL/6J mouse at 0.37-0.74 MBq, iv after 48 hrs; format: ADME, organism-based; in short: as §1
Blood [21] = assay: Biodistribution in blood of B16F0 tumor bearing C57BL/6J mouse at 0.37-0.74 MBq, iv after 6 hrs; format: ADME, organism-based; in short: as §1
Liver [22] = assay: Biodistribution in liver of B16F0 tumor bearing C57BL/6J mouse at 0.37-0.74 MBq, iv after 6 hrs; format: ADME, organism-based; in short: as §1
Lung [23] = assay: Biodistribution in lung of B16F0 tumor bearing C57BL/6J mouse at 0.37-0.74 MBq, iv after 24 hrs; format: ADME, organism-based; in short: as §1
Blood [24] = assay: Biodistribution in blood of B16F0 tumor bearing C57BL/6J mouse at 0.37-0.74 MBq, iv after 1 hr; format: ADME, organism-based; in short: as §1
Heart [25] = assay: (§3) Biodistribution in heart of B16F0 tumor bearing C57BL/6J mouse at 0.37-0.74 MBq, iv after 6 hrs; format: ADME, organism-based; in short: as §1
Heart [26] = assay: Biodistribution in heart of B16F0 tumor bearing C57BL/6J mouse at 0.37-0.74 MBq, iv after 1 hr; format: ADME, organism-based; in short: as §1
Blood [27] = assay: Biodistribution in blood of B16F0 tumor bearing C57BL/6J mouse at 0.37-0.74 MBq, iv after 24 hrs in presence of haloperidol; format: ADME, organism-based
[28] = Biodistribution in melanoma of B16F0 tumor bearing C57BL/6J mouse at 0.37-0.74 MBq, iv after 48 hrs; format: ADME, organism-based, B16-F0; in short: as §1
Heart [29] = assay: as §3; format: ADME, organism-based; in short: as §1; remark: listed apart in the source
Kidney [30] = assay: Biodistribution in kidney of B16F0 tumor bearing C57BL/6J mouse at 0.37-0.74 MBq, iv after 24 hrs in presence of haloperidol; format: ADME, organism-based; in short: as §2
[31] = Biodistribution in eye of B16F0 tumor bearing C57BL/6J mouse at 0.37-0.74 MBq, iv after 24 hrs in presence of haloperidol; format: ADME, organism-based; in short: as §2
Brain [32] = assay: Biodistribution in brain of B16F0 tumor bearing C57BL/6J mouse at 0.37-0.74 MBq, iv after 6 hrs; format: ADME, organism-based; in short: as §1
Heart [33] = assay: Biodistribution in heart of B16F0 tumor bearing C57BL/6J mouse at 0.37-0.74 MBq, iv after 72 hrs; format: ADME, organism-based; in short: as §1
[34] = Biodistribution in tumor of B16F0 tumor bearing C57BL/6J mouse at 0.37-0.74 MBq, iv after 1 hr in presence of haloperidol; format: ADME, organism-based, B16-F0
In short: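 B16F0 tumor-bearing C57BL/6J mice, groups of n = 5, given haloperidol 1 mg/kg i.v. 5 min before the i.v. [¹²³I]tracer (0.37-0.74 MBq). Killed at 1 or 24 h. Tissues γ-counted as for biodistribution and compared with untreated controls by one-way ANOVA, significance p < 0.01.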

Heart [35] = assay: Biodistribution in heart of B16F0 tumor bearing C57BL/6J mouse at 0.37-0.74 MBq, iv after 24 hrs; format: ADME, organism-based; in short: as §1
Kidney [36] = assay: Biodistribution in kidney of B16F0 tumor bearing C57BL/6J mouse at 0.37-0.74 MBq, iv after 24 hrs; format: ADME, organism-based; in short: as §1

SMILES: CCCCN(C)CCCCNC(=O)c1cc([123I])c(NC(C)=O)cc1OC
- Drug uptake [1]: 9.7 % ID/g
- Drug uptake (Liver [2]): 16.8 % ID/g
- Drug uptake (Blood [3]): 0.04 % ID/g
- Drug uptake (Lung [4]): 0.95 % ID/g
- Drug uptake (Blood [5]): 1.15 % ID/g
- Drug uptake (Lung [6]): 1.54 % ID/g
- Drug uptake (Liver [7]): 0.25 % ID/g
- Drug uptake (Kidney [8]): 17.3 % ID/g
- Drug uptake [9]: 5.6 % ID/g
- Drug uptake (Lung [10]): 1.9 % ID/g
- Drug uptake (Kidney [11]): 1.2 % ID/g
- Drug uptake (Liver [12]): 0.47 % ID/g
- Drug uptake (Brain [13]): 0.06 % ID/g
- Drug uptake (Brain [14]): 0.002 % ID/g
- Drug uptake (Liver [15]): 15.6 % ID/g
- Drug uptake (Lung [16]): 0.02 % ID/g
- Drug uptake (Kidney [17]): 21.6 % ID/g
- Drug uptake (Brain [18]): 0.01 % ID/g
- Drug uptake (Kidney [19]): 3.9 % ID/g
- Drug uptake (Kidney [20]): 0.07 % ID/g
- Drug uptake (Blood [21]): 0.71 % ID/g
- Drug uptake (Liver [22]): 1.8 % ID/g
- Drug uptake (Lung [23]): 0.1 % ID/g
- Drug uptake (Blood [24]): 1.2 % ID/g
- Drug uptake (Heart [25]): 0.54 % ID/g
- Drug uptake (Heart [26]): 0.98 % ID/g
- Drug uptake (Blood [27]): 0.02 % ID/g
- Drug uptake [28]: 4.6 % ID/g
- Drug uptake (Heart [29]): 0.75 % ID/g
- Drug uptake (Kidney [30]): 0.03 % ID/g
- Drug uptake [31]: 18.7 % ID/g
- Drug uptake (Brain [32]): 0.03 % ID/g
- Drug uptake (Heart [33]): 0.06 % ID/g
- Drug uptake [34]: 6.1 % ID/g
- Drug uptake (Heart [35]): 0.12 % ID/g
- Drug uptake (Kidney [36]): 0.12 % ID/g
